This is an account of results in paper PMC12018814 (Plant Biotechnology Journal, 2025).

The experiment deals with Ach15909. As to the kind of experiment: HPLC of salidroside formed. The class given is biochemical, Astilbe chinensis. To be noted: 2 mM UDP-glucose, 0.05-2.0 mM tyrosol, 50 mM PB pH 8.0, 37 °C, 30 min. In short, it runs like this:
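Recombinant A. chinensis UGT was expressed in E. coli Rosetta 2 (DE3), Ni-NTA purified with an imidazole gradient, exchanged into PBS pH 7.4, and quantified by BCA. Reactions were started by adding protein and quenched for C18 HPLC (0.1% formic acid water/acetonitrile gradient, 275 nm). Salidroside was quantified against an external standard curve, in triplicate, with kinetic parameters from non-linear fitting.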

As for `OCCc1ccc(O)cc1` [compound 1, tyrosol], the Km turned out to be 740 ± 200 µM.
